What all share (assay type): functional
Assay [1] relates to Mus musculus. Put plainly: Antihyperlipidemic activity in olive oil-treated ddY mouse assessed as serum triglyceride level at 50 mg/kg, po after 2 hrs. In outline: (§1)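 Male ddY mice (25-30 g) kept at 23 ± 2 °C on standard chow, fasted 24-26 h with free access to water, conscious. Test sample given orally; olive oil (5 mL/kg, p.o.) given 30 min later. Blood drawn from the infraorbital venous plexus 2, 4 and 6 h after olive oil. Serum TG measured enzymatically (triglyceride E test). Means ± SEM, n = 5-12 per group.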

In assay [2] the test system is Mus musculus. Put plainly: Antihyperlipidemic activity in olive oil-treated ddY mouse assessed as serum triglyceride level at 100 mg/kg, po after 2 hrs. In outline: as §1
Assay [3] concerns Mus musculus. Put plainly: Antihyperlipidemic activity in olive oil-treated ddY mouse assessed as serum triglyceride level at 50 mg/kg, po after 4 hrs. In outline:
as §1

For assay [4], the system named is Mus musculus. Put plainly: Antihyperlipidemic activity in olive oil-treated ddY mouse assessed as serum triglyceride level at 100 mg/kg, po after 4 hrs. In outline: as §1
In assay [5] the test system is Mus musculus. Put plainly: Antihyperlipidemic activity in olive oil-treated ddY mouse assessed as serum triglyceride level at 50 mg/kg, po after 6 hrs. In outline: as §1
In assay [6] the test system is Mus musculus. Put plainly: Antihyperlipidemic activity in olive oil-treated ddY mouse assessed as serum triglyceride level at 100 mg/kg, po after 6 hrs. In short, it runs like this:
as §1

The subject of assay [7] is Mus musculus. Put plainly: Antihyperlipidemic activity in olive oil-treated ddY mouse assessed as serum triglyceride level at 125 mg/kg, po after 2 hrs. In short, it runs like this: as §1
The subject of assay [8] is Mus musculus. Put plainly: Antihyperlipidemic activity in olive oil-treated ddY mouse assessed as serum triglyceride level at 250 mg/kg, po after 2 hrs. In short, it runs like this:
as §1

Assay [9] deals with Mus musculus. Put plainly: Antihyperlipidemic activity in olive oil-treated ddY mouse assessed as serum triglyceride level at 500 mg/kg, po after 2 hrs. In short, it runs like this:
as §1

In assay [10] the test system is Mus musculus. Put plainly: Antihyperlipidemic activity in olive oil-treated ddY mouse assessed as serum triglyceride level at 125 mg/kg, po after 4 hrs. In outline: as §1
The test system of assay [11] is Mus musculus. Put plainly: Antihyperlipidemic activity in olive oil-treated ddY mouse assessed as serum triglyceride level at 250 mg/kg, po after 4 hrs. In short, it runs like this:
as §1

Assay [12] relates to Mus musculus. Put plainly: Antihyperlipidemic activity in olive oil-treated ddY mouse assessed as serum triglyceride level at 500 mg/kg, po after 4 hrs. In short, it runs like this: as §1
For assay [13], the system named is Mus musculus. Put plainly: Antihyperlipidemic activity in olive oil-treated ddY mouse assessed as serum triglyceride level at 125 mg/kg, po after 6 hrs. In short, it runs like this: as §1
Assay [14] relates to Mus musculus. Put plainly: Antihyperlipidemic activity in olive oil-treated ddY mouse assessed as serum triglyceride level at 250 mg/kg, po after 6 hrs. In outline:
as §1

Assay [15] has as its system Mus musculus. Put plainly: Antihyperlipidemic activity in olive oil-treated ddY mouse assessed as serum triglyceride level at 500 mg/kg, po after 6 hrs. In outline: as §1
For assay [16], the system named is Mus musculus. Put plainly: Antihyperlipidemic activity in olive oil-treated ddY mouse assessed as serum triglyceride level at 25 mg/kg, po after 2 hrs. In outline:
as §1

Assay [17] concerns Mus musculus. Put plainly: Antihyperlipidemic activity in olive oil-treated ddY mouse assessed as serum triglyceride level at 25 mg/kg, po after 4 hrs. In outline:
as §1

In assay [18] the test system is Mus musculus. Put plainly: Antihyperlipidemic activity in olive oil-treated ddY mouse assessed as serum triglyceride level at 25 mg/kg, po after 6 hrs. In outline: as §1
The test system of assay [19] is Mus musculus. Put plainly: Antihyperlipidemic activity in olive oil-treated ddY mouse assessed as serum triglyceride level at 6.25 mg/kg, po after 2 hrs. In outline: as §1
The subject of assay [20] is Mus musculus. Put plainly: Antihyperlipidemic activity in olive oil-treated ddY mouse assessed as serum triglyceride level at 12.5 mg/kg, po after 2 hrs. In short, it runs like this: as §1
Assay [21] relates to Mus musculus. Put plainly: Antihyperlipidemic activity in olive oil-treated ddY mouse assessed as serum triglyceride level at 6.25 mg/kg, po after 4 hrs. In outline:
as §1

Assay [22] deals with Mus musculus. Put plainly: Antihyperlipidemic activity in olive oil-treated ddY mouse assessed as serum triglyceride level at 12.5 mg/kg, po after 4 hrs. In short, it runs like this: as §1
In assay [23] the test system is Mus musculus. Put plainly: Antihyperlipidemic activity in olive oil-treated ddY mouse assessed as serum triglyceride level at 6.25 mg/kg, po after 6 hrs. In short, it runs like this:
as §1

Assay [24] deals with Mus musculus. Put plainly: Antihyperlipidemic activity in olive oil-treated ddY mouse assessed as serum triglyceride level at 12.5 mg/kg, po after 6 hrs. In short, it runs like this: as §1

`CC1(C)C[C@H]2C3=CC[C@@H]4[C@@]5(C)CC[C@H](O[C@@H]6O[C@H](C(=O)O)[C@@H](O)[C@H](O[C@@H]7OC[C@H](O)[C@H](O)[C@H]7O[C@@H]7OC[C@@H](O)[C@H](O)[C@H]7O)[C@H]6O[C@@H]6O[C@H](CO)[C@H](O)[C@H](O)[C@H]6O)[C@@](C)(C=O)C5CC[C@@]4(C)[C@]3(C)C[C@@H](O)[C@@]2(CO)[C@@H](O)[C@@H]1O` (stereo partly drawn): the Activity in the assay on Mus musculus [1] stood at 468.7 mg/dL; in the assay on Mus musculus [2], 440.8 mg/dL; in the assay with Mus musculus [3] it was 410.5 mg/dL; with Mus musculus [4], 363.2 mg/dL; in the assay on Mus musculus [5], 332.3 mg/dL; in the assay with Mus musculus [6], 314.3 mg/dL.

Take `CCOC(=O)C(C)(C)Oc1ccc(Cl)cc1` [CLOFIBRATE]: the Activity in the assay with Mus musculus [7] worked out at 377.5 mg/dL; in the assay with Mus musculus [8], 441.2 mg/dL; in the assay on Mus musculus [9] it was 318.2 mg/dL; in the assay with Mus musculus [10], 295 mg/dL; in the assay on Mus musculus [11] it was 340.5 mg/dL; in the assay with Mus musculus [12], 239.7 mg/dL. The Activity was 333.4 mg/dL with Mus musculus [13], 443.3 mg/dL in the assay with Mus musculus [14] and 373.5 mg/dL in the assay on Mus musculus [15].

For the compound `C/C=C\C(=O)O[C@H]1[C@H](OC(C)=O)[C@]2(CO)[C@H](O)C[C@]3(C)C(=CC[C@@H]4[C@@]5(C)CC[C@H](O[C@@H]6O[C@H](C(=O)O)[C@@H](O)[C@H](O[C@@H]7OC[C@H](O)[C@H](O)[C@H]7O[C@@H]7OC[C@@H](O)[C@H](O)[C@H]7O)[C@H]6O[C@@H]6O[C@H](CO)[C@H](O)[C@H](O)[C@H]6O)C(C)(C)C5CC[C@]43C)[C@@H]2CC1(C)C` (stereo partly drawn) [FLORATHEASAPONIN A], the Activity in the assay with Mus musculus [16] turned out to be 411 mg/dL; in the assay on Mus musculus [1], 387.4 mg/dL; in the assay with Mus musculus [2], 158.3 mg/dL; in the assay with Mus musculus [17] it was 251.8 mg/dL; in the assay on Mus musculus [3] it was 392.9 mg/dL; with Mus musculus [4] it was 242 mg/dL. Besides, the Activity in the assay on Mus musculus [18] stood at 135.7 mg/dL; in the assay on Mus musculus [5], 256.8 mg/dL; with Mus musculus [6] it was 322.3 mg/dL.

`CCCCCCCCCCC[C@@H](C[C@@H]1OC(=O)[C@H]1CCCCCC)OC(=O)[C@H](CC(C)C)NC=O` [ORLISTAT]: the Activity in the assay with Mus musculus [16] turned out to be 158.9 mg/dL; in the assay with Mus musculus [17], 132.2 mg/dL; with Mus musculus [18], 140.1 mg/dL; with Mus musculus [19] it was 266.4 mg/dL; with Mus musculus [20] it was 187.9 mg/dL; in the assay on Mus musculus [21], 179.3 mg/dL. For the same compound, the results for the Activity in the assay with Mus musculus [22], with Mus musculus [23] and in the assay with Mus musculus [24] were 176 mg/dL, 155.6 mg/dL and 189.7 mg/dL, respectively.

For `C/C=C\C(=O)O[C@H]1[C@H](OC(C)=O)[C@]2(CO)[C@H](O)C[C@]3(C)C(=CC[C@@H]4[C@@]5(C)CC[C@H](O[C@@H]6O[C@H](C(=O)O)[C@@H](O)[C@H](O[C@@H]7OC[C@H](O)[C@H](O)[C@H]7O[C@@H]7OC[C@@H](O)[C@H](O)[C@H]7O)[C@H]6O[C@@H]6O[C@H](CO)[C@H](O)[C@H](O)[C@H]6O)[C@@](C)(C=O)C5CC[C@]43C)[C@@H]2CC1(C)C` (stereo partly drawn) [THEASAPONIN E1], the Activity stood at 578.5 mg/dL in the assay with Mus musculus [16]; 373.9 mg/dL with Mus musculus [1]; 342.3 mg/dL in the assay on Mus musculus [2]; 430.7 mg/dL with Mus musculus [17]; 312.2 mg/dL in the assay on Mus musculus [3]; 389.5 mg/dL in the assay on Mus musculus [4]. Moreover, the Activity amounted to 233.9 mg/dL with Mus musculus [18], 267.2 mg/dL in the assay on Mus musculus [5] and 294.9 mg/dL in the assay with Mus musculus [6].

With `C/C=C\C(=O)O[C@H]1[C@H](O)[C@]2(COC(C)=O)[C@H](O)C[C@]3(C)C(=CC[C@@H]4[C@@]5(C)CC[C@H](O[C@@H]6O[C@H](C(=O)O)[C@@H](O)[C@H](O[C@@H]7OC[C@H](O)[C@H](O)[C@H]7O[C@@H]7OC[C@@H](O)[C@H](O)[C@H]7O)[C@H]6O[C@@H]6O[C@H](CO)[C@H](O)[C@H](O)[C@H]6O)[C@@](C)(C=O)C5CC[C@]43C)[C@@H]2CC1(C)C` (stereo partly drawn) [THEASAPONIN E2], the Activity was determined as 552.9 mg/dL in the assay with Mus musculus [1]; 509.4 mg/dL in the assay on Mus musculus [2]; 507.5 mg/dL in the assay on Mus musculus [3]; 507 mg/dL with Mus musculus [4]; 361.3 mg/dL with Mus musculus [5]; 396.4 mg/dL in the assay with Mus musculus [6].

The values above are taken from ChEMBL document CHEMBL1141803, “Floratheasaponins A-C, acylated oleanane-type triterpene oligoglycosides with anti-hyperlipidemic activities from flowers of the tea plant (Camellia sinensis)” (2005).
